In one series the test system is A549. The series is described as follows: Antiproliferative activity against human A549 cells assessed as reduction in cell viability incubated for 72 hrs by MTT assay. It is filed as functional, cell-based. As to conditions: A549, 72 h. An outline of the steps: (§1)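 Cells (ATCC) grown in DMEM with 10 FBS, penicillin/streptomycin, 2 mM glutamine, 37 °C, 5 CO2. 5000 cells/well seeded; after 24 h, freshly prepared dilutions at five concentrations (0.01–100 μM) added for 72 h. MTT read-out; absorbance converted to percentage growth by NIH formulas. Two experiments in quadruplicate; IC50 by linear regression.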

For the next series, the system named is CFPAC-1. The series is described as follows: Antiproliferative activity against human CFPAC-1 cells assessed as reduction in cell viability incubated for 72 hrs by MTT assay. It is filed as functional, cell-based. The note with it: Homo sapiens, CFPAC-1, 72 h; read-out: IC50. Put shortly: as §1
For a further series, the system named is HCT-116. Description: Antiproliferative activity against human HCT116cells assessed as reduction in cell viability incubated for 72 hrs by MTT assay. It is filed as functional, cell-based. The note with it: HCT-116, 72 h. Put shortly: as §1
The test system of a further series is HeLa. Description: Antiproliferative activity against human HeLa cells assessed as reduction in cell viability incubated for 72 hrs by MTT assay. It is filed as functional, cell-based. Put shortly: as §1
In a further series the test system is HepG2. The series is described as follows: Antiproliferative activity against human HepG2 cells assessed as reduction in cell viability incubated for 72 hrs by MTT assay. The note with it: HepG2, 72 h. It is filed as functional, cell-based. An outline of the steps:
as §1

A further series deals with MCF7. Description: Antiproliferative activity against human MCF7 cells assessed as reduction in cell viability incubated for 72 hrs by MTT assay. The series is classed as functional, cell-based. As to conditions: MCF7, 72 h. An outline of the steps:
as §1

A further series relates to SW-620. Description: Antiproliferative activity against human SW620 cells assessed as reduction in cell viability incubated for 72 hrs by MTT assay. It is filed as functional, cell-based. The note with it: SW-620, 72 h. An outline of the steps:
as §1

Another series concerns HFF. Description: Cytotoxicity against human HFF cells assessed as reduction in cell viability incubated for 72 hrs by MTT assay. The series is classed as cell-based. Put shortly:
as §1

Series [1] in a line: Cytotoxicity against human HELF cells assessed as minimum cytotoxic concentration by observing alteration in cell morphology incubated for 3 days by microscopic analysis. It is filed as cell-based. The note with it: HELF cells. Put shortly:
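Read-out is the minimum cytotoxic concentration (MCC): the lowest compound concentration giving a microscopically detectable change in cell morphology. Measured on confluent human embryonic lung (HEL) fibroblast cultures exposed to a range of compound concentrations.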

The next series concerns Human adenovirus 2. Description: Antiviral activity against Human adenovirus 2 infected in human HELF cells assessed as reduction in virus-induced cytopathogenicity incubated for 7 days by microscopic analysis. It is filed as functional, organism-based. As to conditions: Human mastadenovirus C, 168 h.

Consider `CCCCCc1ccc(-c2cn(C[C@H](O)[C@H]3OC(=O)C(OCc4ccccc4)=C3OCc3ccccc3)nn2)cc1`, for which the IC50 with A549 was 6.22 µM; in the series on CFPAC-1 it was 9.89 µM; with HCT-116 it was 13.8 µM; in the series on HeLa, 8.39 µM; with HepG2, 7.46 µM; in the series on MCF7, 9.01 µM. Moreover, the IC50 in the series on SW-620 is 12.2 µM; with HFF, over 100 µM.

As for `O=C1O[C@H]([C@@H](O)Cn2cc(CCCCl)nn2)C(OCc2ccccc2)=C1OCc1ccccc1`, the IC50 in the series with A549 is 29 µM; in the series on CFPAC-1 it was 58.8 µM; with HCT-116 it was 36.1 µM; in the series on HeLa, 36.7 µM; in the series with HepG2, 35 µM; with MCF7 it was 24.5 µM. Besides, the IC50 in the series on SW-620 was 68.5 µM; with HFF, 27.1 µM.

In the case of `O=C1O[C@H]([C@@H](O)Cn2cc(-c3cccc(O)c3)nn2)C(OCc2ccccc2)=C1OCc1ccccc1`, the IC50 with A549 is 59.9 µM; in the series with CFPAC-1, 54.1 µM; in the series on HCT-116 it was 42.9 µM; in the series with HepG2 it was 62.7 µM; in the series with MCF7, 51.8 µM; with SW-620 it was over 100 µM. In addition, the IC50 in the series with HFF worked out at 39 µM.

Take `O=C1O[C@H]([C@@H](O)Cn2cc(CNS(=O)(=O)c3ccc(Cl)cc3)nn2)C(OCc2ccccc2)=C1OCc1ccccc1`: the IC50 in the series with A549 is 2.87 µM; in the series with CFPAC-1, 38.9 µM; in the series on HCT-116, 8.38 µM; with HeLa it was 13.6 µM; with HepG2 it was 7.51 µM; in the series on MCF7 it was 4.17 µM. The IC50 in the series with SW-620 came to 18 µM; in the series on HFF, 0.02 µM.

Consider `Cc1ccc(-c2cn(C[C@H](O)[C@H]3OC(=O)C(OCc4ccccc4)=C3OCc3ccccc3)nn2)cc1`, for which the IC50 was 8.69 µM in the series with A549; over 100 µM in the series on CFPAC-1; over 100 µM with HCT-116; 25.5 µM with HeLa; 8.77 µM in the series on HepG2; over 100 µM in the series on MCF7. Also, the IC50 in the series with SW-620 and in the series with HFF was over 100 µM each time.

For `O=C1O/C(=C\Cn2cc(-c3cc(C(F)(F)F)cc(C(F)(F)F)c3)nn2)C(OCc2ccccc2)=C1OCc1ccccc1`, the half-maximal inhibitory concentration (IC50) in the series on A549, with CFPAC-1, with HCT-116, with HeLa, in the series with HepG2 and with MCF7 was over 100 µM throughout. In addition, the IC50 in the series on SW-620 and with HFF was over 100 µM each time.

Turning to `O=C1O[C@H]([C@@H](O)CO)C(O)=C1O` [ASCORBIC ACID], the IC50 in the series on A549, in the series with CFPAC-1, in the series on HCT-116, in the series on HeLa, in the series on HepG2 and in the series on MCF7 was over 100 µM each time. Besides, the IC50 in the series on SW-620 and in the series with HFF was over 100 µM in each case.

In the case of `O=C1O/C(=C\Cn2cc(CCCCl)nn2)C(OCc2ccccc2)=C1OCc1ccccc1`, the IC50 in the series on CFPAC-1 was over 100 µM; in the series with HCT-116, 66.8 µM; in the series with HeLa it was 66.8 µM; with HepG2, 81.1 µM; in the series with MCF7 it was 23.6 µM; in the series on SW-620, 21.6 µM. In addition, the IC50 with HFF amounted to 94.1 µM.

With `COc1ccccc1-c1cn(C[C@H](O)[C@H]2OC(=O)C(OCc3ccccc3)=C2OCc2ccccc2)nn1`, the IC50 with A549, in the series on CFPAC-1, in the series on HCT-116, in the series with HeLa, with HepG2 and with MCF7 was over 100 µM each time. The half-maximal inhibitory concentration (IC50) with SW-620 is over 100 µM; with HFF, 0.05 µM.

For the molecule `O=C1O[C@H]([C@@H](O)Cn2cc(-c3cc(C(F)(F)F)cc(C(F)(F)F)c3)nn2)C(OCc2ccccc2)=C1OCc1ccccc1`, the IC50 came out at 28.9 µM with A549; 66.5 µM with CFPAC-1; 57.2 µM in the series with HCT-116; 35.5 µM with HeLa; 33.8 µM in the series on HepG2; 45.9 µM in the series on MCF7. Further, the IC50 worked out at 49.2 µM in the series on SW-620 and 80.7 µM in the series on HFF.

`CCCCCc1ccc(-c2cn(C/C=C3\OC(=O)C(OCc4ccccc4)=C3OCc3ccccc3)nn2)cc1`: the IC50 with A549, in the series with CFPAC-1, in the series on HCT-116, with HeLa, in the series on HepG2 and with MCF7 was over 100 µM throughout. For the same molecule, the IC50 with SW-620 and in the series on HFF was over 100 µM each time.

On to `O=C1O/C(=C\Cn2cc(C3CC3)nn2)C(OCc2ccccc2)=C1OCc1ccccc1`, for which the IC50 is over 100 µM with A549; 97.1 µM in the series with CFPAC-1; 32.4 µM in the series on HCT-116; 76.8 µM in the series with HeLa; 53.1 µM with HepG2; 9.27 µM with MCF7. Moreover, the IC50 came to 29.5 µM in the series with SW-620 and 17 µM in the series with HFF.

In the case of `Cc1ccc(S(=O)(=O)NCc2cn(C[C@H](O)[C@H]3OC(=O)C(OCc4ccccc4)=C3OCc3ccccc3)nn2)cc1`, the IC50 turned out to be 16.8 µM in the series with A549; 68 µM with CFPAC-1; 13.1 µM in the series on HCT-116; 14.4 µM in the series with HeLa; 24.9 µM with HepG2; 6.4 µM in the series with MCF7. The IC50 in the series on SW-620 was 45.8 µM; in the series with HFF, 0.05 µM.

Take `Nc1ccn([C@H]2CC[C@@H](CO)O2)c(=O)n1` [ZALCITABINE]: the MCC at 72 h in [1] was over 250 µM. In addition, the EC50 in the series with Human adenovirus 2 came to 10 µM.

With `O=C1O[C@H]([C@@H](O)Cn2cc(CNS(=O)(=O)c3ccc(F)cc3)nn2)C(OCc2ccccc2)=C1OCc1ccccc1`, the IC50 in the series on A549 is 22.5 µM; in the series with CFPAC-1 it was 34.7 µM; in the series with HCT-116, 22.9 µM; in the series with HeLa, 25 µM; in the series on HepG2 it was 18.3 µM; in the series with MCF7, 26.8 µM. For the same molecule, the IC50 is 41.1 µM in the series on SW-620 and 0.03 µM with HFF.

On to `Cc1cn([C@H]2C[C@H](F)[C@@H](CO)O2)c(=O)[nH]c1=O` [ALOVUDINE], for which, in series [1], the MCC at 72 h is over 250 µM. In addition, the EC50 with Human adenovirus 2 came out at 22 µM.

Turning to `O=C1O[C@H]([C@@H](O)Cn2cc(CCO)nn2)C(OCc2ccccc2)=C1OCc1ccccc1`, the IC50 in the series with A549 was over 100 µM; in the series on CFPAC-1 it was over 100 µM; in the series with HCT-116, 72.7 µM; in the series with HeLa, 68.8 µM; in the series with HepG2 it was 68.1 µM; in the series with MCF7, 63.4 µM. Besides, the IC50 with SW-620 is over 100 µM; in the series on HFF, 58.5 µM.

In the case of `CC(C)(C)OC(=O)N1CCN(C(=S)SCc2cn(C[C@H](O)[C@H]3OC(=O)C(OCc4ccccc4)=C3OCc3ccccc3)nn2)CC1`, the IC50 with A549, in the series with CFPAC-1, in the series with HCT-116, in the series with HeLa, in the series on HepG2 and in the series on MCF7 was over 100 µM each time. In addition, the IC50 in the series on SW-620 was over 100 µM; in the series with HFF it was 0.06 µM.

`O=C1O[C@H]([C@@H](O)Cn2cc(-c3cc(F)cc(F)c3)nn2)C(OCc2ccccc2)=C1OCc1ccccc1`: the IC50 in the series with A549 was found to be 41.2 µM; in the series with CFPAC-1, 62.4 µM; in the series with HCT-116, 48.2 µM; in the series with HeLa, 40.8 µM; in the series with HepG2 it was 11.6 µM; in the series on MCF7 it was 27.7 µM. In addition, the IC50 in the series with SW-620 and in the series on HFF was over 100 µM in each case.

For the molecule `CCCCCCCCCCc1cn(C/C=C2\OC(=O)C(OCc3ccccc3)=C2OCc2ccccc2)nn1`, the IC50 with A549 was over 100 µM; in the series on CFPAC-1 it was over 100 µM; in the series with HCT-116, 98.8 µM; in the series with HeLa, over 100 µM; with HepG2 it was over 100 µM; in the series on MCF7, 72 µM. In addition, the IC50 was 91.7 µM in the series with SW-620 and over 100 µM in the series on HFF.

Regarding `COc1ccc(-c2cn(C[C@H](O)[C@H]3OC(=O)C(OCc4ccccc4)=C3OCc3ccccc3)nn2)cc1`, the IC50 in the series with A549 is 28.3 µM; in the series on CFPAC-1, 26 µM; in the series on HCT-116, over 100 µM; in the series with HeLa it was 16.4 µM; in the series on HepG2, 46.4 µM; with MCF7, 99.7 µM. The IC50 with SW-620 is 58.2 µM; in the series with HFF it was under 0.01 µM.

For the molecule `O=C1O[C@H]([C@@H](O)Cn2cc(-c3ccc(Br)cc3)nn2)C(OCc2ccccc2)=C1OCc1ccccc1`, the IC50 worked out at 0.75 µM in the series on A549; 5.83 µM with CFPAC-1; 9.42 µM in the series with HCT-116; 3.91 µM with HeLa; 5.62 µM in the series on MCF7; 3.76 µM in the series with SW-620. The IC50 in the series on HFF came out at 5.1 µM.
